Source: PubChem (several laboratories)
PMI activator: activators of human PMI, primary screen, biochemical, fluorescence intensity, near-Km mannose 6-phosphate; AID 1214, 2008; purified human PMI, coupled resazurin fluorescence, 20 min; active compounds read high; 1 = vehicle control, 0 substrate-free wells; Mannose-6-phosphate isomerase (Homo sapiens), P34949; activation factor at 20 µM; 190,000 tested, 0.005% active;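 active = activation factor of 2 or more at 20 µM, relative to plate controls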
ROMK mod: ROMK potassium channel modulators, primary screen, cell-based, thallium flux, MLSMR library. AID 1918, 2009. Tet-inducible ROMK, thallium flux fluorescence; actives lie on both sides. 130,000 tested, 2% active. B-score at 10 µM;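 active = signal ratio slope over the read window, or its plate-corrected B-score, at least 3 SD from the plate mean, either direction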;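 also: B-score of the F/F0 ratio slope over 7 to 12 s after thallium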
PMI act satM6P: human PMI activators, high substrate, primary screen, biochemical, fluorescence intensity, near-saturating mannose 6-phosphate. Mannose-6-phosphate isomerase (Homo sapiens), P34949. coupled PMI enzyme assay, resazurin fluorescence, 20 min; active compounds read high; 1 = untreated enzyme, 0 = substrate-free blank. activation factor at 20 µM. 190,000 tested, 0.34% active;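 active = activation factor of 2 or more at 20 µM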
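Material: human phosphomannose isomerase with PGI, G6PDH, diaphorase coupling enzymes; amount: PMI at 15 ng/mL final; also added: Mannose-6-phosphate 1.0 mM (near-saturating) plus 0.22 mM NADP+; incubation: enzyme reaction with compound 20 min at room temperature; signal: resorufin fluorescence (Ex 544/Em 590 nm) from resazurin via diaphorase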
ABCB1 inh: ABCB1 efflux pump inhibitors, primary screen, cell-based, multiplex, flow cytometry, ABCG2 counter-screen; inhibition, % at 6.6 µM; 190,000 tested, 0.067% active; AID 1326, 2008; CCRF-Adr cells, JC-1 efflux; in the data active = inhibition above about 40%;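 also: 0% = vehicle and 100% = reference inhibitor; higher value means more JC-1 retained so stronger ABCB1 efflux block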
Cl transport mod: KCC2 cotransporter modulators, thallium flux, primary screen, cell-based, HEK293 KCC2, FluoZin-2 fluorescence, MLSMR | Solute carrier family 12 member 5 (Homo sapiens), Q9H2X9 | KCC2 cells, thallium flux FluoZin-2 fluorescence | B-score of Tl+ flux slope (higher = more flux/activation; lower = inhibition) at 10 µM | 190,000 tested, 2.2% active | AID 1456, 2008;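 active = thallium flux slope and its plate-corrected score both differing from the plate sample mean at a set confidence after two filtering rounds, in either direction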;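 also: slope of fluorescence scaled to starting intensity during 10 to 20 s after thallium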
ABCG2 block: ABCG2 efflux pump inhibitors, primary screen, multiplex with ABCB1, IgMXP3 cells, flow cytometry; JC-1 efflux; inhibition, % at 6.6 µM; 190,000 tested, 0.1% active;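 active = inhibition above 80%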;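 also: 0% = DMSO and 100% = nicardipine control wells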
Target sequence (Q9UNQ0 whole entry, looked up): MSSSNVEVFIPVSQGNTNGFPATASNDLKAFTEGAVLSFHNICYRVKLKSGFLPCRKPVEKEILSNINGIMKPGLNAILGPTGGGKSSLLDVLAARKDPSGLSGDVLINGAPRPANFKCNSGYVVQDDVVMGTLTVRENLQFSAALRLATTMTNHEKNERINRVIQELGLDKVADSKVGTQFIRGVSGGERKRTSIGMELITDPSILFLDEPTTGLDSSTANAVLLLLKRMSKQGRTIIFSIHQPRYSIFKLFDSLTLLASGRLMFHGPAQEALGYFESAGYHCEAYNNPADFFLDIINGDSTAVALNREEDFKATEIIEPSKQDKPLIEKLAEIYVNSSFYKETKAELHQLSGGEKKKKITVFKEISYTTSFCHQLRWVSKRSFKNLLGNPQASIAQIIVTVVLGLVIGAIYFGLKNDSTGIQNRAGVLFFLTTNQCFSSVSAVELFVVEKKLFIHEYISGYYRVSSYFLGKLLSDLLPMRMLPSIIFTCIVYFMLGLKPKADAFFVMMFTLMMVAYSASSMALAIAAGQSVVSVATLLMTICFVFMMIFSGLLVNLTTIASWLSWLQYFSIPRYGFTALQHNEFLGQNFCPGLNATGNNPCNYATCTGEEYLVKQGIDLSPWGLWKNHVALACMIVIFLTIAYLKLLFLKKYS
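Measure – % inhibition of efflux relative to nicardipine and DMSO · Test system – ABCG2 IgMXP3 and barcoded ABCB1 CCRF-Adr cell mix · Control set – nicardipine as high control, DMSO as low control · Compound – one concentration, 6.6 µM final · Signal – flow cytometry of retained JC-1 fluorescence · Timing – 10 min exposure at 25 °C with rotation, no wash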
ROMK retest: ROMK channel modulator hit retest, confirmation, cell-based, thallium flux, duplicate, resupplied hits. shares compounds with ROMK mod. fluorescence ratio; active compounds read low. normalized thallium flux (F/F0 slope) at 10 µM. 3,000 tested, 54% active. AID 1917, 2009;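 active = Flux at 10 µM at least 3 SD below or above vehicle control mean in one or both replicates; inconclusive = no clear call, values can overlap the other calls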
Starred values were filed as active, the others as inactive; ? = inconclusive; . = no result given. In the library only some 3.3% were active in any assay of this set; here they are far more common.

SMILES	PMI activator	ROMK mod	PMI act satM6P	ABCB1 inh	Cl transport mod	ABCG2 block	ROMK retest
CCOc1cccc(C2c3c(oc4cc(C)c(C)cc4c3=O)C(=O)N2CCCN(C)C)c1 (configuration not stated)	1.1	.	1	0	-0.036	3	.
CCOC(=O)C1(Cc2ccccc2C(F)(F)F)CCN(C2CCN(C(C)C)CC2)CC1	1	-1.3	1	2	-0.37	3	.
C=CCNC(=O)CSc1nnc(C(CC)N(C)C)n1C1CCCCC1 (configuration not stated)	.	0.92	.	.	0.22	.	.
COc1cccc(CNC(=O)CCC2CCCN(C/C=C/c3ccccc3OC)C2)c1 (configuration not stated)	1	-5.5*	1	5	0.027	2	0.065*
CCOc1ccc2[nH]c(=O)c(CN(Cc3ccco3)C(CC)c3nnnn3Cc3ccccc3)cc2c1 (configuration not stated)	1	.	0.8	1	1.5	1	0.074
O=C1N=C(N2CCOCC2)S/C1=C/c1ccc(-c2ccccc2Cl)o1	0.9	.	1	0	.	1	0.056*
O=C(Cn1nnc(-c2ccccc2)n1)N/N=C/c1ccco1	1	-12*	1	1	1.4	3	0.072
CCn1cc(C(C)NC(=O)COc2ccc(Cl)cc2C)c(C)n1 (configuration not stated)	0.8	-1.2	0.8	0	-0.0015	1	.
C=CCSC1=NC(N)=C(C#N)C2(CCCCC2)C1C(N)=O (configuration not stated)	1	.	0.9	-2	0.56	-6	.
Cc1ccc(C(C[N+](=O)[O-])n2nc(C)cc2C)cc1 (configuration not stated)	1	-2.4	1	1	-1.7	2	0.059*
O=C(Nc1ccccn1)C(=O)N1CCCCC1	1.1	.	1.1	1	.	2	.
COc1ccccc1N1CCN(C(=O)CSc2ncccc2-c2nc3ccccc3[nH]2)CC1	1.1	-0.86	1.2	-5	.	-11	.
COc1ccc(C2=CC(c3c(C)nn(-c4ccccc4)c3Cl)n3nnnc3N2)cc1OC (configuration not stated)	1	.	0.9	1	-1.3	2	.
COC(=O)/C=C1/SC(=NC(=O)c2ccccc2)NC1=O	0.8	.	0.8	-1	0.65	-1	.
COc1ccc(N=C2S/C(=C\c3ccc(N4CCOCC4)o3)C(=O)N2CCc2c[nH]c3ccccc23)cc1	0.8	.	0.7	24	-0.83	23	0.058*
O=C(Cc1cccc2ccccc12)N/N=C/c1ccncc1	1	-6.6*	1	0	0.9	3	0.08
CCOC(=O)CSc1nnc(CNC(=O)c2ccco2)n1C	1	.	0.9	0	0.71	-3	.
Cn1nc(CSc2ccccc2)c(C=O)c1Cl	0.9	0.4	0.9	1	-0.0073	3	.
COc1ccc(OC)c(-c2cc(C(=O)Nc3c(C)nn(Cc4ccc(Cl)cc4)c3C)no2)c1	0.9	-2.6*	1	0	.	16	0.065*
Cc1ccc(C)c(N(C)C(=O)c2cc3c(=O)[nH]c4ccc(C)cc4c3s2)c1	.	-0.64	.	.	-0.6	.	.
C=CCOc1ccc(C=Nc2cccc(Cl)c2)c(O)c1	0.8	-2.9*	0.8	0	-0.096	-1	0.081
CCOc1ccc(C(=O)Nc2ccc3c(c2)OCCO3)cc1[N+](=O)[O-]	1	-3.3*	1.1	0	1.1	0	0.08
Cc1cc(C)c(C#N)c(SCc2nnc(-c3ccccc3[N+](=O)[O-])o2)n1	0.8	-1.2	0.8	2	-1.6	11	.
CC(C)(C)C(=O)Cn1c(=N)n(Cc2ccccc2)c2ccccc21	1.1	.	1	0	1.4	2	0.047*
Cc1cccc(C(=O)Nc2ccc(C(=O)/C=C/c3cccnc3)cc2)c1	0.9	-2.4*	1.1	0	-0.2	-5	?
SMILES	PMI activator	ROMK mod	PMI act satM6P	ABCB1 inh	Cl transport mod	ABCG2 block	ROMK retest
O=S(=O)(Nc1nc2ccccc2nc1Nc1ccc2c(c1)OCCO2)c1cccs1	1	.	0.8	0	-2.9	0	?
O=[N+]([O-])c1ccc2nc(CCCc3nc4ccc([N+](=O)[O-])cc4[nH]3)[nH]c2c1	1	-6.9*	1.1	0	.	1	0.027*
CCN(C(=O)c1cc2c(=O)[nH]c3ccc(C)cc3c2s1)c1ccc(OC)cc1	.	-0.65	.	.	0.29	.	.
CCOC(=O)COc1ccc(Br)cc1/C=C/c1[nH]c(=O)[nH]c(=O)c1[N+](=O)[O-]	1.2	-2.7*	1	-1	2.5	-3	0.051*
O=CNC(Cc1ccccc1)C(=O)O (configuration not stated)	1	2.2*	1	0	0.043	0	0.075
O=C(CSc1nnnn1-c1ccccc1F)Nc1nc2ccccc2s1	0.9	0.26	0.9	0	-1.3	2	.
CCCc1ccc(Oc2cn[nH]c2-c2ccc(O)c(C)c2O)cc1	0.9	-4*	0.9	-1	0.27	-3	0.058*
Cc1csc(/C(=N\O)c2csc(C)n2)n1	1	.	1	0	0.17	4	.
COc1ccc(C(=O)Nc2ccnc(-c3cccnc3)n2)cc1	0.9	4.4*	0.8	1	.	13	0.1*
Cc1cc(C)nc(NC(=O)CSc2nccc(C)n2)n1	0.9	2.8*	0.9	0	0.37	1	0.079
COc1ccccc1N1CCN(CCCCCCOc2ccc(F)cc2)CC1	1.3	-4.5*	1.2	3	-0.71	3	0.038*
CC1(C)NC(=O)N(CCCCOc2ccc(Cl)cc2C=O)C1=O	0.9	3.9*	0.9	1	-2.5	17	0.092
CCOc1ccccc1N(CC(=O)N1CCOCC1)S(=O)(=O)c1ccc(SC)cc1	1	-7.4*	1	2	0.22	5	0.034*
NC(=O)[C@@H]1CCOc2c(I)cc([N+](=O)[O-])cc2C(=O)N[C@@H](CO)C(=O)NCC(=O)N1	1.2	-0.12	1.2	1	0.61	8	.
